The source of these data is ChEMBL document CHEMBL4350969, “Falcipain Inhibitors Based on the Natural Product Gallinamide A Are Potent in Vitro and in Vivo Antimalarials” (J Med Chem, 2019).

Series [1] concerns Plasmodium falciparum. In words: Antimalarial activity against synchronized ring stage CQ-resistant Plasmodium falciparum W2 infected in human erythrocytes incubated for 24 hrs followed by compound washout and subsequent compound addition and measured after 48 hrs by YOYO-1 probe-based flow cytometry. In kind it is functional, organism-based.
Series [2] can be described thus: Half life in Swiss mouse blood at 1 ug/ml by UPLC-MS analysis. The class given is ADME, tissue-based. As to conditions: whole blood.
A further series addresses T1, Falcipain 2 (Plasmodium falciparum, UniProt Q9N6S8).
T1 sequence (Q9N6S8 whole entry): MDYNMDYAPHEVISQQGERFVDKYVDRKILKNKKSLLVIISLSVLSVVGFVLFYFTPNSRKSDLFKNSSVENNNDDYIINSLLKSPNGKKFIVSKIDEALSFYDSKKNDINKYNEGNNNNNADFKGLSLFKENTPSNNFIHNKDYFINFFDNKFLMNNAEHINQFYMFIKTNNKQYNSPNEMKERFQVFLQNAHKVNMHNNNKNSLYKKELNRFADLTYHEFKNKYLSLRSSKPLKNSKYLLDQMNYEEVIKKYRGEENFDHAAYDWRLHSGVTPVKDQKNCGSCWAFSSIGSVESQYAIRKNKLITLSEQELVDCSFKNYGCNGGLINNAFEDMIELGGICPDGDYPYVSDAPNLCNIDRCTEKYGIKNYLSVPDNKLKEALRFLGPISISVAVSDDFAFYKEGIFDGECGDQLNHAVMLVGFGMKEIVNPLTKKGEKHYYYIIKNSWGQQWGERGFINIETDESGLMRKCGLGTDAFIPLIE
The series can be described thus: Inhibition of Plasmodium falciparum N-terminal His6-tagged falcipain-2 (35 residues) expressed in Escherichia coli M15 pREP4 using Z-Lue-Arg-AMC as substrate measured after 30 mins by spectrofluorometric method. In short, it runs like this:
(§1)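 Recombinant heterologously expressed FP2 or FP3; inhibition measured by continuous kinetic cleavage of fluorogenic substrate Z-Leu-Arg-AMC.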

The nature of series [3]: Drug metabolism in human liver microsomes assessed as N-demethylation at 10 uM measured after 60 mins in presence of NADPH-generating system by UPLC-MS analysis. The class given is ADME, Microsome. As to conditions: 1 h.
The nature of series [4]: Drug metabolism in mouse liver microsomes assessed as N-demethylation at 10 uM measured after 60 mins in presence of NADPH-generating system by UPLC-MS analysis. As to conditions: 1 h. The class given is ADME, Microsome.
A short description of series [5]: Half life in Swiss mouse plasma at 1 ug/ml by UPLC-MS analysis. In kind it is ADME, cell-free. The method, boiled down: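 Fresh whole blood from non-fasted male Swiss outbred mice; plasma separated by centrifugation. Compound spiked to 1 μg/mL final (0.2% DMSO, 0.4% acetonitrile), kept at 37 °C; aliquots taken over 4 h (n=3 per time point), snap-frozen, protein precipitated with acetonitrile, UPLC-MS (ESI+) against matrix calibration standards. Exponential decay fit gives k; half-life = ln(2)/k.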

Series [6] has as its system Plasmodium berghei. In words: Antimalarial activity against Plasmodium berghei ANKA infected in specific pathogen-free C57BL/6 mouse assessed as reduction in parasitemia at 12.5 to 50 mg/kg, ip administered at 72 hrs post-infection and measured daily up to 35 days post-infection by rapid staining-based microscopic analysis. In kind it is functional, organism-based. The method, boiled down: (§2)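 Peters 4-day suppressive test: female C57BL/6 mice, 8–9 weeks old, inoculated i.p. with 10^6 PbA-parasitized red cells in 200 µL Alsever's medium. Compound in DMSO diluted in saline (50, 25, 12.5, 6.25 mg/kg) or vehicle, 200 µL i.p. at 4, 24, 48 and 72 h. Daily tail-vein smears, Rapid Stain, % parasitemia by microscopy; cure = healthy, no parasitemia at day 35; 5 mice/group, mean ± SEM.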

The test system of series [7] is Plasmodium falciparum. In words: Induction of morphological changes in synchronized ring stage Plasmodium falciparum W2 infected in human erythrocytes assessed as swollen food vacuoles with accumulated hemoglobin at 300 nM measured after 36 hrs by Giemsa staining-based photomicrographic method. In kind it is functional, organism-based. The method, boiled down: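 Synchronized W2 P. falciparum cultures exposed from ring stage for 36 h to compound (4.5–10,000 nM range), with E-64 and 0.1% DMSO controls; thin smears methanol-fixed, Giemsa-stained and photographed.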

Series [8] deals with T2, Cysteine protease falcipain-3 (Plasmodium falciparum, UniProt Q9NAW4).
T2 sequence (Q9NAW4 whole entry): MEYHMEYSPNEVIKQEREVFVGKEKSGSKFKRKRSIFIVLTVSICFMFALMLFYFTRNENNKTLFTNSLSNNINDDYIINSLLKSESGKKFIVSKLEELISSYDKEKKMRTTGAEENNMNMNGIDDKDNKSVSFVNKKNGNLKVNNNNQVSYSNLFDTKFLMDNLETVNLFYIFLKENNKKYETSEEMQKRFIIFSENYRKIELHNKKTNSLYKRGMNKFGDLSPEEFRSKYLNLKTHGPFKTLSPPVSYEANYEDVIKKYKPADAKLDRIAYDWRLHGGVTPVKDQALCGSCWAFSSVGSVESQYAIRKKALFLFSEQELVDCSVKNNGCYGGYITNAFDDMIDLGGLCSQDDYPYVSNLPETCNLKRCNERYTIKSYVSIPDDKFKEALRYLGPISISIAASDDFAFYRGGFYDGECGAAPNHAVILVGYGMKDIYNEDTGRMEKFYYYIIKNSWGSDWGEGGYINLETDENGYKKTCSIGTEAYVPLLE
The series can be described thus: Inhibition of Plasmodium falciparum N-terminal His-tagged falcipain-3 (33 residues) expressed in Escherichia coli M15 pREP4 using Z-Leu-Arg-AMC as substrate measured after 30 mins by spectrofluorometric method. The method, boiled down:
as §1

Series [9] deals with Plasmodium falciparum. The series can be described thus: Antimalarial activity against synchronized ring stage CQ-sensitive Plasmodium falciparum 3D7 infected in human erythrocytes incubated for 24 hrs followed by compound washout and subsequent compound addition and measured after 48 hrs by YOYO-1 probe-based flow cytometry. In kind it is functional, organism-based.
A further series relates to HEK293. In words: Cytotoxicity against HEK293 cells assessed as reduction in cell viability at 25 uM measured after 18 hrs by alamar blue assay. As to conditions: human, hek293, 18 h. The class given is cell-based.
Series [10] has as its system Plasmodium berghei. The series can be described thus: Antimalarial activity against Plasmodium berghei ANKA infected in specific pathogen-free C57BL/6 mouse assessed as reduction in parasitemia at 25 to 50 mg/kg, ip administered at 72 hrs post-infection and measured daily up to 35 days post-infection by rapid staining-based microscopic analysis. In kind it is functional, organism-based. In short, it runs like this:
as §2

Series [11] concerns Plasmodium berghei. The series can be described thus: Antimalarial activity against Plasmodium berghei ANKA infected in specific pathogen-free C57BL/6 mouse assessed as reduction in parasitemia at 100 mg/kg, po administered once daily for 4 days measured up to 35 days post-infection by rapid staining-based microscopic analysis. The class given is functional, organism-based. The method, boiled down: (§3)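 Female C57BL/6 mice, 8–9 weeks old, inoculated i.p. with 10^6 P. berghei ANKA-parasitized red cells. Compound dissolved in DMSO, diluted in 154 mM NaCl, given by oral gavage at 100 mg/kg on days 4, 5, 6 and 7 post-infection. Tail-vein thin smears stained with Rapid Stain, % parasitemia by microscopy; mice euthanized at signs of severe disease.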

In series [12] the test system is Plasmodium berghei. In words: Antimalarial activity against Plasmodium berghei ANKA infected in specific pathogen-free C57BL/6 mouse assessed as reduction in parasitemia at […] to 12.5 mg/kg, ip administered at 72 hrs post-infection and measured daily up to 35 days post-infection by rapid staining-based microscopic analysis. The class given is functional, organism-based. The method, boiled down: as §2

A short description of series [13]: Drug metabolism in mouse liver microsomes assessed as N,N-bis-demethylation at 10 uM measured after 60 mins in presence of NADPH-generating system by UPLC-MS analysis. The following applies: 1 h. The class given is ADME, Microsome.
Series [14] can be described thus: Drug metabolism in human liver microsomes assessed as N,N-bis-demethylation at 10 uM measured after 60 mins in presence of NADPH-generating system by UPLC-MS analysis. As to conditions: 1 h. In kind it is ADME, Microsome.
Series [15] relates to Plasmodium berghei. The series can be described thus: Antimalarial activity against Plasmodium berghei ANKA infected in specific pathogen-free C57BL/6 mouse assessed as reduction in parasitemia at 50 mg/kg, ip administered once daily for 4 days measured up to 35 days post-infection by rapid staining-based microscopic analysis. The class given is functional, organism-based. In short, it runs like this: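 Established-infection model: female C57BL/6 mice inoculated i.p. with 10^6 PbA-parasitized red cells; compound in DMSO diluted in saline given i.p. at 50 mg/kg on days 4, 5, 6 and 7 post-infection, chloroquine 50 mg/kg as comparator, vehicle controls; 7 mice per group. Tail-vein smears, % parasitemia by microscopy, mean ± SEM; survival recorded.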

Series [16] relates to Plasmodium berghei. In words: Antimalarial activity against Plasmodium berghei ANKA infected in specific pathogen-free C57BL/6 mouse assessed as mouse survival at 25 to 50 mg/kg, ip administered at 72 hrs post-infection by rapid staining-based microscopic analysis.
Series [17] has as its system Plasmodium berghei. In words: Antimalarial activity against Plasmodium berghei ANKA infected in specific pathogen-free C57BL/6 mouse assessed as reduction in disease severity at 100 mg/kg, po administered once daily for 4 days measured up to 35 days post-infection by rapid staining-based microscopic analysis. The class given is functional, organism-based. In short, it runs like this: as §3

Series [18] is described as follows: Intrinsic clearance in mouse liver microsomes assessed per mg protein at 1 uM measured after 60 mins in presence of NADPH-generating system by UPLC-MS analysis. The class given is ADME, Microsome. The following applies: read-out: CLH.

Activity calls are given as the source filed them. No cut-off for these calls is given here. A value given as a limit tells only on which side of the number the result lay.

In the case of `COC1=CC(=O)N(C(=O)/C=C/[C@H](C)NC(=O)[C@H](CC(C)C)NC(=O)[C@H](CC2CCCCC2)NC(=O)C2CCN(C)CC2)[C@H]1Cc1c[nH]c2ccccc12.O=C(O)C(F)(F)F`, the IC50 in the series with Plasmodium falciparum [1] turned out to be 28 nM; on Falcipain 2, 31 nM; in series [8] it was 117 nM; with Plasmodium falciparum [9] it was 26 nM. Also, the half-life at 1 ug/ml in [2] is 0.683 h; in series [5], 2.1 h. In addition, the Drug metabolism result in [3] and in series [4] was “Metabolite_Detected” each time. Moreover, the outcome in the series with Plasmodium berghei [6] and with Plasmodium falciparum [7] was Active. The Activity result in the series on HEK293 is recorded as “Non-Toxic”.
Turning to `COC1=CC(=O)N(C(=O)/C=C/[C@H](C)NC(=O)[C@H](CC(C)C)NC(=O)[C@H](CC(C)C)NC(=O)C2CCN(C)CC2)[C@H]1Cc1c[nH]c2ccccc12.O=C(O)C(F)(F)F`, the IC50 in the series with Plasmodium falciparum [1] is 49 nM; on Falcipain 2 it was 29 nM; in series [8] it was 79 nM; in the series on Plasmodium falciparum [9], 42 nM. In addition, the half-life at 1 ug/ml in series [2] worked out at 0.283 h; in series [5], 1.37 h. Moreover, the Drug metabolism entry in [3] and in [4] was “Metabolite_Detected” each time. Also, the outcome in the series with Plasmodium berghei [10] and in the series on Plasmodium falciparum [7] was Active. Besides, the Activity result with HEK293 is on record as “Non-Toxic”.
On to `COC1=CC(=O)N(C(=O)/C=C/[C@H](CCc2ccccc2)NC(=O)[C@H](CC(C)C)NC(=O)[C@H](CC(C)C)NC(=O)[C@H](C(C)C)N(C)C)[C@H]1Cc1c[nH]c2ccccc12.O=C(O)C(F)(F)F`, for which the IC50 with Plasmodium falciparum [1] was 4 nM; on Falcipain 2, 33 nM; in series [8] it was 112 nM; with Plasmodium falciparum [9], 1 nM. Besides, the figures for the half-life at 1 ug/ml in series [2] and in series [5] were 4.55 h and 6.22 h, respectively. The outcome in the series on Plasmodium berghei [11], with Plasmodium berghei [12], with Plasmodium berghei [15], in the series on Plasmodium falciparum [7] and in the series with Plasmodium berghei [17] was Active. The Drug metabolism result in [13] and in series [14] was “Metabolite_Detected” each time. The Survival with Plasmodium berghei [16] is greater than 35 days. Also, in series [18], the microsomal CLint at 1 µM was determined as 787 µL/min/mg. The Activity entry in the series on HEK293 was “Non-Toxic”.
